An excerpt weighted towards active compounds, which were near 0.77% of everything screened.
bIAP act: bovine intestinal alkaline phosphatase activators, primary screen, biochemical, bovine IAP, CDP-star luminescence; alkaline phosphatase, intestinal [Bos taurus]; purified bovine IAP, 30 min; hits give high values; fold of DMSO-control signal, blank-subtracted; activation factor at 20 µM; 200,000 compounds, 0.17% hits; AID 1016, 2008;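 active = activation factor of 2 or more at 20 µM, a signal rise over negative controls twice the positive control's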
hIAP inh: human IAP inhibitors, primary screen, biochemical, luminescence, uHTS; 330,000 compounds, 0.12% hits; Intestinal-type alkaline phosphatase (Homo sapiens), P09923; inhibition, % at 10 µM; purified IAP, CDP-Star luminescence, 30 min; AID 2544, 2010;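 active = inhibition reaching a set limit with compound at 10 µM in the primary screen, cut at about 35% in these data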;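 also: plate controls were DMSO wells with enzyme for no effect and no-enzyme buffer wells for full effect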
Target sequence (P09923 whole entry, looked up): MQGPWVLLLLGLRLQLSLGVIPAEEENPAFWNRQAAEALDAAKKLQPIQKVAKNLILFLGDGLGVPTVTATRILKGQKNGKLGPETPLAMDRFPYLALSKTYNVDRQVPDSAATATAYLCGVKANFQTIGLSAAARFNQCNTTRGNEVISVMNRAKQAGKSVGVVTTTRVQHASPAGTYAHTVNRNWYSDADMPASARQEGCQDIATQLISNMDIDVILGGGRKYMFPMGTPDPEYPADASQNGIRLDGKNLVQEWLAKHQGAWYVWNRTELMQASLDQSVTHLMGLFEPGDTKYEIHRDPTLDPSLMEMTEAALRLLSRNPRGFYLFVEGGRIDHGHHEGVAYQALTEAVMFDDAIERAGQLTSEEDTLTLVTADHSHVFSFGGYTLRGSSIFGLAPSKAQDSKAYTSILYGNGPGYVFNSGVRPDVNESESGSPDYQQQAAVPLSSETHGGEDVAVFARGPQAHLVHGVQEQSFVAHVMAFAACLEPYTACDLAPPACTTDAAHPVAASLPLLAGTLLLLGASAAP
hIAP activ: human IAP activators, primary screen, biochemical, luminescence, uHTS; AID 2524, 2010; 330,000 compounds, 0.16% hits; purified human IAP, CDP-Star luminescence, 30 min; hits give high values; 1 = vehicle-only enzyme, 0 = enzyme-free background; activation factor at 10 µM;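 active = activation factor of the enzyme at least 2-fold when tested at 20 µM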
mIAP act: activators of mouse IAP, primary screen, biochemical, luminescence, uHTS; muIAP, CDP-Star luminescence, 30 min; hits give high values; 1 = vehicle-only enzyme signal, 0 = enzyme-free wells; AID 2805, 2010; activation factor at 10 µM; 330,000 compounds, 0.24% hits; intestinal alkaline phosphatase [Mus musculus];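 active = activation factor of at least 2 at 20 µM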
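System: mouse IAP enzyme. Reagent: CDP-Star chemiluminescent phosphatase substrate. Benchmarks: DMSO wells, no-enzyme wells. Times: 30 min enzyme-substrate-compound incubation at room temperature. Detection: luminescence from enzymatic CDP-Star hydrolysis. Doses: test compounds delivered from DMSO solution.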
bIAP inh: bovine intestinal alkaline phosphatase inhibitors, primary screen, selectivity assay for TNAP inhibitor project, biochemical, bovine IAP, CDP-star luminescence | 190,000 tested, under 10 active | purified bovine IAP, 30 min | AID 1019, 2008 | inhibition, % at 20 µM;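 active = over 50% inhibition of intestinal alkaline phosphatase at 20 µM in the single-dose screen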
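Incubation: 30 min reaction at room temperature / Material: purified bovine intestinal alkaline phosphatase (IAP) enzyme / Input: enzyme at 1/65,000,000 dilution / Dosing: 20 µM single dose / Signal: CDP-star luminescence signal / Reagent: CDP-star chemiluminescent phosphatase substrate, 30 µM final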
mIAP inh: inhibitors of mouse IAP, primary screen, biochemical, luminescence, uHTS; AID 2806, 2010; 330,000 compounds, 0.2% hits; inhibition, % at 10 µM; purified mouse IAP, CDP-Star luminescence, 30 min; intestinal alkaline phosphatase [Mus musculus];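 active = inhibition of at least 40% at 10 µM in the primary screen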;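 also: plate controls were DMSO with enzyme for no effect and no enzyme wells for full effect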
hIAP act conf: human IAP activators, confirmation, biochemical, luminescence, single concentration, uHTS hits; shares compounds with hIAP activ; purified IAP, CDP-Star luminescence, 30 min; hits give low values; activation (%Activity, negative = activation), % at 8.3 µM; 880 compounds, 10% hits; AID 434926, 2010;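 active = at least twofold enzyme activation in any of six single-dose repeats, which the averaged readout prints as negative percent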
* = called active by the depositor; . = no result given.

SMILES	bIAP act	hIAP inh	hIAP activ	mIAP act	bIAP inh	mIAP inh	hIAP act conf
O=C(NC1CCCCCC1)c1ccc(-n2cnnc2)cc1	.	35*	0.65	1	.	-2	-59*
COc1ccc(CCNC(=O)c2nn(C)cc2Cl)cc1	0.9	-11	1.1	1	10	-1	.
CN(C)CCNC(=O)c1cc2c(s1)-c1ccc(Cl)cc1SC2	.	2	0.98	0.95	.	5	.
O=C(CNC(=S)N(CCCN1CCOCC1)Cc1cccs1)NCc1ccccc1	.	-207	3.1*	1.1	.	-12	5
CC(C)N=C1NN=C(c2ccc(F)cc2)CS1	0.9	5	0.95	0.88	12	12	.
Cc1ccccc1NC(=S)NCc1ccc(F)cc1	.	0	1	1.1	.	-7	.
Cc1ccc(S(=O)(=O)N(CC(=O)Nc2ccc(C)cc2C)C(=O)N2CCN(C)CC2)cc1	.	36*	0.64	0.96	.	4	-55*
Cc1cc(/C=C(\C#N)C(=O)OCC(=O)Nc2ccc(OC(F)F)cc2)c(C)n1CC(C)C	1.1	6	0.94	0.96	-5	4	.
C[C@H](NC(=O)[C@@H]1Cc2ccccc2CN1)C(=O)NCC1CCCO1 (stereo partly drawn)	.	7	0.93	0.94	.	6	.
CCN1/C(=C/c2ccc3ccccc3[n+]2CC)C=Cc2ccccc21	0.3	36*	0.64	0.74	.	26	-49
CC12CN(C(=O)c3cccc([N+](=O)[O-])c3)C3(C#N)CC1CCC23C (stereo not drawn)	.	-36	1.4	1	.	-5	.
CCCNC(=O)c1cc(Cl)c(NC(=O)C2=CSCCO2)cc1OC	.	3	0.97	0.97	.	3	.
Cc1cc(C)c(OCC(=O)N/N=C/c2ccc3c(c2)OCO3)c(C)c1	0.9	16	0.84	0.96	15	4	.
CCOP(=O)(OCC)C(NC(=O)Nc1ccc(Cl)cc1)C(N)=O (stereo not drawn)	0.9	-2	1	0.95	13	5	.
COc1cccc(C2c3c(-c4cc(Cl)c(C)cc4O)n[nH]c3C(=O)N2Cc2cccnc2)c1 (stereo not drawn)	1.2	-137	2.4*	1.2	-15	-16	-18
COC1=CC(=Cc2c(N)n3nc(CC(=O)N4CCOCC4)sc3nc2=O)C=C(OC)C1=O	.	42*	0.58	0.85	.	15	-39
Cc1ccsc1C(=O)NNC(=S)NC1CCCCC1	.	-127	2.3*	0.97	.	3	49
O=C(N/N=C/c1ccncc1)c1nc2ccccc2c(=O)[nH]1	.	-170	2.7*	1.2	.	-19	7
COc1ccc(/C=C(\C#N)C(=O)Nc2cccc3ncccc23)cc1OC	.	-15	1.2	1.1	.	-14	.
C=C1CCC(OC(C)=O)C2(C)CCC3C(C)C(=O)OC3C12O (stereo not drawn)	.	4	0.96	0.99	.	1	.
COc1cccc2c1oc1c(SCc3nc4ccccc4[nH]3)nc(C)nc12	.	-9	1.1	0.93	.	7	.
CC(=O)Oc1c(I)cc(I)cc1C(=O)Nc1ccc(Cl)cc1	.	0	1	0.97	.	3	.
Cc1cc(CN(C)C(=O)c2ccc3nc(Cc4ccccc4F)oc3c2)on1	.	4	0.96	0.94	.	6	.
COC(=O)CN1C(=O)C(O)(CC(=O)c2ccccc2)c2ccccc21 (stereo not drawn)	0.9	-17	1.2	1	6	-1	.
COc1ccc(-n2nc3ccc(NS(C)(=O)=O)cc3n2)cc1Cl	0.9	38*	0.62	1.1	6	-9	1
SMILES	bIAP act	hIAP inh	hIAP activ	mIAP act	bIAP inh	mIAP inh	hIAP act conf
Cc1cc2nc(C3CCN(Cc4nnnn4Cc4cccs4)CC3)[nH]c2cc1C	0.5	37*	0.63	1.1	.	-15	79
COc1cccc(/C=N/NC(=O)N/N=C/c2cccc(OC)c2O)c1O	.	-151	2.5*	0.81	.	19	4
CN1/C(=C/c2cccc[n+]2CCO)Sc2ccccc21	.	37*	0.63	1	.	0	11
Cc1ccc2occ(/C=N/NC(=O)c3ccncc3)c(=O)c2c1	.	-131	2.3*	0.9	.	10	-31
Cc1cc(=O)n2[nH]c(-c3ccc(F)cc3)cc2n1	1	-9	1.1	0.94	0	6	.
CCOc1ccc(C2NC(=O)C(C#N)=C(S)N2c2cccc(C)c2)cc1OC (stereo not drawn)	0.9	5	0.95	0.93	9	7	.
CCNc1nc(NCC)nc(-n2nc(C)cc2C)n1	1	41*	0.59	0.98	-2	2	-8
COc1ccccc1/C=C/C=N/n1c(-c2ccccn2)n[nH]c1=S	.	4	0.95	0.96	.	4	.
COc1cccc(Cn2cccc(NC(=O)NCc3ccccc3)c2=O)c1	.	38*	0.61	0.95	.	5	9
CC(=O)N/N=C/c1cc(C(C)C)cc(/C=N/NC(C)=O)c1O	1.4	-154	2.5*	0.89	-43	11	-11
O=C(Nc1nccs1)c1nc[nH]c1C(=O)NCc1ccccc1	.	-136	2.4*	1.1	.	-7	-3
CS(=O)(=O)Cc1ccc(C(=O)NNC(=O)c2cc(-c3ccccc3)n[nH]2)cc1	.	-26	1.3	0.79	.	21	.
N#Cc1c(-c2ccccc2)nc(N2CCCCCC2)[nH]c1=O	1	1	0.99	0.95	1	5	.
CN(CCO)CCC(=O)NC1(C)CS(=O)(=O)CC1S(=O)(=O)O (stereo not drawn)	.	0	1	1	.	-2	.
CCOC(=O)CSc1n[nH]c(-c2ccco2)n1	1	-3	1	0.93	5	7	.
c1ccc(-c2nc(NCCCN3CCOCC3)c3ccccc3n2)cc1	1	-104	2*	1	4	0	-9
COc1cccc(CC(NC(C)=O)C(=O)NC2CCN(C(=O)NCc3ccccc3)CC2)c1 (stereo not drawn)	.	-12	1.1	1.1	.	-8	.
COc1ccc(O)c(/C=N/NC(=S)NCCc2ccccc2)c1	.	-107	2.1*	0.91	.	9	-91*
CCS(=O)(=O)NCc1ccc2[nH]c3c(c2c1)CCCC3	1	-2	1	1.1	-5	-8	.
